According to ChEMBL document CHEMBL3407432, “Fused heterocycles bearing bridgehead nitrogen as potent HIV-1 NNRTIs. Part 3: optimization of [1,2,4]triazolo[1,5-a]pyrimidine core via structure-based and physicochemical property-driven approaches” (Eur J Med Chem, 2015):
Converted amounts (≈) assume the structure as drawn. Structures can show the parent of a compound that is named as a salt.

Experiments:
[1] = system: Human immunodeficiency virus 1; assay: Antiviral activity against HIV1 3B infected in human MT4 cells assessed as reduction in virus-induced cytopathic effect after 5 days by MTT assay; format: functional, organism-based; details: Human immunodeficiency virus 1, 3B, MT4, 120 h
Outline: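 MT-4 cells at 6 × 10⁵ cells/mL infected with HIV-1 IIIB stock at 100-300 CCID50. Test compounds added as serial five-fold dilutions in triplicate wells. Viability of infected cells read spectrophotometrically by MTT 5 days after infection. Values are the mean ± SD of at least two parallel tests.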

[2] = Selectivity index, ratio of CC50 for mock-infected human MT4 cells to EC50 for HIV1 3B infected in human MT4 cells; format: toxicity, cell-based; details: mock-infected MT4 cells and MT4 cells infected with HIV1 3B, read-out: Ratio CC50/EC50
[3] = system: Human immunodeficiency virus 1; assay: Antiviral activity against HIV1 RES056 expressing reverse transcriptase K103N + Y181C double mutant infected in human MT4 cells assessed as reduction in virus-induced cytopathic effect after 5 days by MTT assay; format: functional, organism-based; details: Human immunodeficiency virus 1, RES056, MT4, 120 h
Outline: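 MT-4 cells resuspended at 6 × 10⁵ cells/mL, infected with HIV-1 RES056 stock at 100–300 CCID50, compound in serial five-fold dilutions in triplicate wells alongside mock-infected wells. Viability read by MTT after 5 days.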

[4] = Selectivity index, ratio of CC50 for mock-infected human MT4 cells to EC50 for HIV1 RES056 expressing reverse transcriptase K103N + Y181C double mutant; format: toxicity, cell-based; details: read-out: Ratio CC50/EC50
[5] = biological target: Human immunodeficiency virus type 1 reverse transcriptase (Human immunodeficiency virus 1, UniProt Q72547); assay: Inhibition of HIV1 reverse transcriptase assessed as reduction in biotin-labeled dUTP incorporation into DNA after 1 hr using poly(A) x oligo(dT)15 template/primer hybrid, digoxigenin and biotin-labeled nucleotides
Outline: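 Recombinant HIV-1 RT, colorimetric ELISA kit. Poly(A)·oligo(dT)15 template/primer with biotin- and DIG-labelled dNTPs in lysis buffer ± inhibitor, 1 h at 37 °C. Serial five-fold dilutions tested. IC50 is the concentration halving labelled dUTP incorporation.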

[6] = Lipophilicity, log P of the compound at pH 7.0 by HPLC method; format: physicochemical; details: buffer
Outline: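 Log P measured at pH 7 by HPLC, in duplicate.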

[7] = Solubility in water at pH 7.0 after 2 hrs by HPLC-UV method; format: physicochemical
Outline: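 DMSO stock spiked into purified water to 1% final DMSO. Shaken 2 h at 3000 rpm at room temperature, left 1 h, then filtered through a 0.22 membrane. Filtrate quantified by HPLC-UV on a C18 column (150 × 4.6 mm) with MeOH/water 85/15 at 1.0 mL/min. Measured at pH 7, in duplicate.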

Structure (SMILES)	EC50 [1] [nM]	selectivity ratio [2]	EC50 [3] [nM]	selectivity ratio [4]	IC50 [5] [nM]	logP [6]	solubility at 2 h [7] [µg/mL]
Cc1cc(C)c(Oc2cc(NC3CCN(CC4CCCCC4)CC3)nc3ncnn23)c(C)c1	245	50	> 13000	< 1			
Cc1cc(C)c(Oc2cc(NC3CCN(Cc4ccncc4)CC3)nc3ncnn23)c(C)c1	17	2650	6400	7			
Cc1cc(C)c(Oc2cc(NC3CCN(Cc4ccccc4)CC3)nc3ncnn23)c(C)c1	36	708	> 25000	< 1			
Cc1cc(C)c(Oc2cc(NC3CCN(Cc4ccc(S(C)(=O)=O)cc4)CC3)nc3ncnn23)c(C)c1	8.1	2550	13000	2	500	1.91	10.3 (≈ 19.8 µM)
Cc1cc(C)c(Oc2cc(NC3CCN(Cc4ccc(S(N)(=O)=O)cc4)CC3)nc3ncnn23)c(C)c1	27	1890	22000	2			
COC(=O)c1ccc(CN2CCC(Nc3cc(Oc4c(C)cc(C)cc4C)n4ncnc4n3)CC2)cc1	15	686	> 10000	< 1			
Cc1cc(C)c(Oc2cc(NC3CCN(Cc4ccc([N+](=O)[O-])cc4)CC3)nc3ncnn23)c(C)c1	35	522	> 18000	< 1			
Cc1cc(C)c(Oc2cc(NC3CCN(Cc4ccc(C(N)=O)cc4)CC3)nc3ncnn23)c(C)c1	21	1180	> 24000	< 1			
CC(=O)c1ccc(CN2CCC(Nc3cc(Oc4c(C)cc(C)cc4C)n4ncnc4n3)CC2)cc1	8.7	2060	> 18000	< 1			
Cc1cc(C)c(Oc2cc(NC3CCN(Cc4ccc(Br)cc4)CC3)nc3ncnn23)c(C)c1	92	320	> 30000	< 1			
Cc1cc(C)c(Oc2cc(NC3CCN(Cc4cccc(Cl)c4)CC3)nc3ncnn23)c(C)c1	12	1640	> 20000	< 1			
Cc1cc(C)c(Oc2cc(NC3CCN(Cc4ccc(C#N)cc4)CC3)nc3ncnn23)c(C)c1	20	689	> 14000	< 1			
Cc1cc(C)c(Oc2cc(NC3CCN(Cc4cccc(C#N)c4)CC3)nc3ncnn23)c(C)c1	19	1320	> 25000	< 1			
Cc1cc(C)c(Oc2cc(NC3CCN(Cc4ccccc4C#N)CC3)nc3ncnn23)c(C)c1	77	356	> 27000	< 1			
Cc1cc(C)c(Oc2cc(NC3CCN(Cc4ccc(F)cc4)CC3)nc3ncnn23)c(C)c1	56	424	> 24000	< 1			
Cc1cc(C)c(Oc2cc(NC3CCN(Cc4cccc(F)c4)CC3)nc3ncnn23)c(C)c1	104	≥ 238	≥ 39000	≤ 1			

Structure (SMILES)	EC50 [1] [nM]	selectivity ratio [2]	EC50 [3] [nM]	selectivity ratio [4]	IC50 [5] [nM]	logP [6]	solubility at 2 h [7] [µg/mL]
Cc1cc(C)c(Oc2cc(NC3CCN(Cc4ccccc4F)CC3)nc3ncnn23)c(C)c1	48	520	> 25000	< 1			
Cc1ccc(CN2CCC(Nc3cc(Oc4c(C)cc(C)cc4C)n4ncnc4n3)CC2)cc1	72	679	> 49000	< 1			
Cc1cc(C)c(Oc2cc(NC3CCN(Cc4ccccc4C)CC3)nc3ncnn23)c(C)c1	42	590	> 24000	< 1			
Cc1cc(C)c(Oc2cc(NC3CCN(Cc4ccc(F)cc4F)CC3)nc3ncnn23)c(C)c1	90	255	> 23000	< 1			
Cc1cc(C)c(Oc2cc(NC3CCN(Cc4ccc(F)c(F)c4)CC3)nc3ncnn23)c(C)c1	67	346	> 23000	< 1			
Cc1cc(C)c(Oc2cc(NC3CCN(Cc4cc(F)ccc4F)CC3)nc3ncnn23)c(C)c1	98	243	> 24000	< 1			
Cc1cc(C)c(Oc2cc(NC3CCN(Cc4c(F)cccc4F)CC3)nc3ncnn23)c(C)c1	439	57	> 25000	< 1			
COC(=O)c1ccc(NC(=O)CN2CCC(Nc3cc(Oc4c(C)cc(C)cc4C)n4ncnc4n3)CC2)c(Cl)c1	277	315	> 86000	< 1			
Cc1cc(C)c(Oc2cc(NC3CCN(CC(=O)Nc4ccc(C(=O)O)cc4Br)CC3)nc3ncnn23)c(C)c1	2280	39	> 89000	< 1			
CC(C)Nc1cccnc1N1CCN(C(=O)c2cc3cc(NS(C)(=O)=O)ccc3[nH]2)CC1 [DELAVIRDINE MESYLATE]	540	> 67	> 36000	1			
O=c1[nH]cnc2c1ncn2[C@H]1CC[C@@H](CO)O1 [DIDANOSINE]		> 9					
O=C1Nc2ccc(Cl)cc2[C@@](C#CC2CC2)(C(F)(F)F)O1 [EFAVIRENZ]	6.3						
Cc1cc(C#N)cc(C)c1Oc1nc(Nc2ccc(C#N)cc2)nc(N)c1Br [ETRAVIRINE]	1.8					> 5	< 1
Nc1ccn([C@@H]2CS[C@H](CO)O2)c(=O)n1 [LAMIVUDINE]		> 39					
Cc1ccnc2c1NC(=O)c1cccnc1N2C1CC1 [NEVIRAPINE]			≥ 7600				
Cc1cn([C@H]2C[C@H](N=[N+]=[N-])[C@@H](CO)O2)c(=O)[nH]c1=O [ZIDOVUDINE]			10				
